# Assays:
# [1] = Mutagenic activity in Salmonella typhimurium TA97a assessed as increase in number of revertants at 0.002 ug/plate by Ames test absence of S9 fraction (Rvb=146+/- 8); type: toxicity; conditions: salmonella enterica subsp. enterica serovar typhimurium
# Method in brief: (§1)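 Microsuspension Ames test, with and without rat liver S9 mix. The S9 is from male Sprague-Dawley rats given Aroclor 1254 (26 mg/mL protein); the final mix is 4% S9, 10 mM G6P and 8 mM NADP. Triplicate plates are incubated 48 h at 37 °C and colonies counted automatically. Values are mean ± SD revertants per plate, tested against spontaneous revertants (Rvb) by Dunnett test.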
# [2] = Mutagenic activity in Salmonella Typhimurium TA100 assessed as increase in number of revertants at 60 ug/plate by Ames test presence of S9 fraction (Rvb=124+/-13); type: toxicity; conditions: salmonella enterica subsp. enterica serovar typhimurium; method in brief: as §1
# [3] = Mutagenic activity in Salmonella Typhimurium TA102 assessed as increase in number of revertants at 60 ug/plate by Ames test presence of S9 fraction (Rvb=369+/-34); type: toxicity; conditions: salmonella enterica subsp. enterica serovar typhimurium; method in brief: as §1
# [4] = Mutagenic activity in Salmonella typhimurium TA97a assessed as increase in number of revertants at 60 ug/plate by Ames test presence of S9 fraction (Rvb=154+/-18); type: toxicity; conditions: salmonella enterica subsp. enterica serovar typhimurium; method in brief: as §1
# [5] = Mutagenic activity in Salmonella typhimurium TA100 assessed as increase in number of revertants at 60 ug/plate by Ames test absence of S9 fraction (Rvb=108+/-5); type: toxicity; conditions: salmonella enterica subsp. enterica serovar typhimurium; method in brief: as §1
# [6] = Mutagenic activity in Salmonella Typhimurium TA97a assessed as increase in number of revertants at 100 ug/plate by Ames test presence of S9 fraction (Rvb=154+/-18); type: toxicity; conditions: salmonella enterica subsp. enterica serovar typhimurium; method in brief: as §1
# [7] = Mutagenic activity in Salmonella typhimurium TA97a assessed as increase in number of revertants at 80 ug/plate by Ames test presence of S9 fraction (Rvb=154+/-18); type: toxicity; conditions: salmonella enterica subsp. enterica serovar typhimurium; method in brief: as §1
# [8] = Mutagenic activity in Salmonella Typhimurium TA97a assessed as increase in number of revertants at 40 ug/plate by Ames test presence of S9 fraction (Rvb=154+/-18); type: toxicity; conditions: salmonella enterica subsp. enterica serovar typhimurium; method in brief: as §1
# [9] = Mutagenic activity in Salmonella Typhimurium TA98 assessed as increase in number of revertants at 80 ug/plate by Ames test absence of S9 fraction (Rvb=22+/- 4); type: toxicity; conditions: salmonella enterica subsp. enterica serovar typhimurium; method in brief: as §1
# [10] = Mutagenic activity in Salmonella typhimurium TA98 assessed as increase in number of revertants at 40 ug/plate by Ames test presence of S9 fraction (Rvb=34+/- 4); type: toxicity; conditions: salmonella enterica subsp. enterica serovar typhimurium; method in brief: as §1
# [11] = Mutagenic activity in Salmonella Typhimurium TA100 assessed as increase in number of revertants at 100 ug/plate by Ames test absence of S9 fraction (Rvb=108+/-5); conditions: salmonella enterica subsp. enterica serovar typhimurium
# [12] = Mutagenic activity in Salmonella Typhimurium TA102 assessed as increase in number of revertants at 40 ug/plate by Ames test presence of S9 fraction (Rvb=369+/-34); type: toxicity; conditions: salmonella enterica subsp. enterica serovar typhimurium; method in brief: as §1
# [13] = Mutagenic activity in Salmonella Typhimurium TA100 assessed as increase in number of revertants at 80 ug/plate by Ames test presence of S9 fraction (Rvb=124+/-13); type: toxicity; conditions: salmonella enterica subsp. enterica serovar typhimurium; method in brief: as §1
# [14] = Mutagenic activity in Salmonella Typhimurium TA98 assessed as increase in number of revertants at 100 ug/plate by Ames test presence of S9 fraction (Rvb=34+/- 4); type: toxicity; conditions: salmonella enterica subsp. enterica serovar typhimurium; method in brief: as §1
# [15] = Mutagenic activity in Salmonella Typhimurium TA98 assessed as increase in number of revertants at 100 ug/plate by Ames test absence of S9 fraction (Rvb=22+/- 4); type: toxicity; conditions: salmonella enterica subsp. enterica serovar typhimurium; method in brief: as §1
# [16] = Mutagenic activity in Salmonella Typhimurium TA97a assessed as increase in number of revertants at 80 ug/plate by Ames test absence of S9 fraction (Rvb=146+/- 8); type: toxicity; conditions: salmonella enterica subsp. enterica serovar typhimurium; method in brief: as §1
# [17] = Mutagenic activity in Salmonella Typhimurium TA102 assessed as increase in number of revertants at 100 ug/plate by Ames test absence of S9 fraction (Rvb=290+/-10); type: toxicity; conditions: salmonella enterica subsp. enterica serovar typhimurium; method in brief: as §1
# [18] = Mutagenic activity in Salmonella Typhimurium TA102 assessed as increase in number of revertants at 80 ug/plate by Ames test absence of S9 fraction (Rvb=290+/-10); type: toxicity; conditions: salmonella enterica subsp. enterica serovar typhimurium; method in brief: as §1
# [19] = Mutagenic activity in Salmonella typhimurium TA98 assessed as increase in number of revertants at 40 ug/plate by Ames test absence of S9 fraction (Rvb=22+/- 4); type: toxicity; conditions: salmonella enterica subsp. enterica serovar typhimurium; method in brief: as §1
# [20] = Mutagenic activity in Salmonella typhimurium TA100 assessed as increase in number of revertants at 80 ug/plate by Ames test absence of S9 fraction (Rvb=108+/-5); type: toxicity; conditions: salmonella enterica subsp. enterica serovar typhimurium; method in brief: as §1
# [21] = Mutagenic activity in Salmonella Typhimurium TA98 assessed as increase in number of revertants at 80 ug/plate by Ames test presence of S9 fraction (Rvb=34+/- 4); type: toxicity; conditions: salmonella enterica subsp. enterica serovar typhimurium; method in brief: as §1
# [22] = Mutagenic activity in Salmonella Typhimurium TA102 assessed as increase in number of revertants at 40 ug/plate by Ames test absence of S9 fraction (Rvb=290+/-10); type: toxicity; conditions: salmonella enterica subsp. enterica serovar typhimurium; method in brief: as §1
# [23] = Mutagenic activity in Salmonella typhimurium TA97a assessed as increase in number of revertants at 60 ug/plate by Ames test absence of S9 fraction (Rvb=146+/- 8); type: toxicity; conditions: salmonella enterica subsp. enterica serovar typhimurium; method in brief: as §1
# [24] = Mutagenic activity in Salmonella Typhimurium TA97a assessed as increase in number of revertants at 100 ug/plate by Ames test absence of S9 fraction (Rvb=146+/- 8); type: toxicity; conditions: salmonella enterica subsp. enterica serovar typhimurium; method in brief: as §1
# [25] = Mutagenic activity in Salmonella Typhimurium TA97a assessed as increase in number of revertants at 40 ug/plate by Ames test absence of S9 fraction (Rvb=146+/- 8); type: toxicity; conditions: salmonella enterica subsp. enterica serovar typhimurium; method in brief: as §1
# [26] = Mutagenic activity in Salmonella Typhimurium TA102 assessed as increase in number of revertants at 60 ug/plate by Ames test absence of S9 fraction (Rvb=290+/-10); type: toxicity; conditions: salmonella enterica subsp. enterica serovar typhimurium; method in brief: as §1
# [27] = Mutagenic activity in Salmonella typhimurium TA100 assessed as increase in number of revertants at 40 ug/plate by Ames test presence of S9 fraction (Rvb=124+/-13); type: toxicity; conditions: salmonella enterica subsp. enterica serovar typhimurium; method in brief: as §1
# [28] = Mutagenic activity in Salmonella Typhimurium TA102 assessed as increase in number of revertants at 100 ug/plate by Ames test presence of S9 fraction (Rvb=369+/-34); type: toxicity; conditions: salmonella enterica subsp. enterica serovar typhimurium; method in brief: as §1
# [29] = Mutagenic activity in Salmonella typhimurium TA102 assessed as increase in number of revertants at 80 ug/plate by Ames test presence of S9 fraction (Rvb=369+/-34); type: toxicity; conditions: salmonella enterica subsp. enterica serovar typhimurium; method in brief: as §1
# [30] = Mutagenic activity in Salmonella typhimurium TA98 assessed as increase in number of revertants at 60 ug/plate by Ames test presence of S9 fraction (Rvb=34+/- 4); type: toxicity; conditions: salmonella enterica subsp. enterica serovar typhimurium; method in brief: as §1
# [31] = Cytotoxicity activity against CHO cells assessed as cell viability after 2 hrs by WST1 test; type: cell-based, Cricetulus griseus; conditions: chinese hamster, read-out: Activity
# Method in brief: (§2)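 CHO-K1 cells in McCoy's 5A with 10% fetal calf serum are seeded and incubated overnight at 37 °C, 5% CO2. A range of compound concentrations is added in triplicate cultures (final DMSO below 0.2%) for 2 or 24 h. Cells are washed three times in PBS, then given 10% WST1 in medium for 30 min. Viability is read as absorbance at 450 nm.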
# [32] = Mutagenic activity in Salmonella typhimurium TA100 assessed as increase in number of revertants at 100 ug/plate by Ames test presence of S9 fraction (Rvb=124+/-13); type: toxicity; conditions: salmonella enterica subsp. enterica serovar typhimurium; method in brief: as §1
# [33] = Mutagenic activity in Salmonella typhimurium TA98 assessed as increase in number of revertants at 60 ug/plate by Ames test absence of S9 fraction (Rvb=22+/- 4); type: toxicity; conditions: salmonella enterica subsp. enterica serovar typhimurium; method in brief: as §1
# [34] = Mutagenic activity in Salmonella Typhimurium TA100 assessed as increase in number of revertants at 40 ug/plate by Ames test absence of S9 fraction (Rvb=108+/-5); type: toxicity; conditions: salmonella enterica subsp. enterica serovar typhimurium; method in brief: as §1
# CHO = test: Cytotoxicity activity against CHO cells assessed as cell viability after 24 hrs by WST1 test; type: cell-based, Cricetulus griseus; conditions: chinese hamster; method in brief: as §2
smiles,measurement,setting,value
COc1ccc2nc3cc(Cl)ccc3c(NCCCNCCCl)c2c1,Activity,[1],1287
C=C[C@@H]1C2=CCOC(=O)C2=CO[C@H]1O[C@@H]1O[C@H](CO)[C@@H](O)[C@H](O)[C@H]1O [GENTIOPICROSIDE],Activity,[2],116
same,Activity,[3],385
same,Activity,[4],186
same,Activity,[5],135
same,Activity,[6],173
same,Activity,[7],178
same,Activity,[8],274
same,Activity,[9],26
same,Activity,[10],32
same,Activity,[11],136
same,Activity,[12],376
same,Activity,[13],140
same,Activity,[14],31
same,Activity,[15],26
same,Activity,[16],180
same,Activity,[17],392
same,Activity,[18],395
same,Activity,[19],19
same,Activity,[20],138
same,Activity,[21],28
same,Activity,[22],368
same,Activity,[23],174
same,Activity,[24],180
same,Activity,[25],188
same,Activity,[26],378
same,Activity,[27],119
same,Activity,[28],385
same,Activity,[29],413
same,Activity,[30],29
same,viability at 2 h,[31],95%
same,Activity,[32],138
same,Activity,[33],22
same,Activity,[34],117
same,Activity,CHO,Non-toxic

# From ChEMBL document CHEMBL1154886, “DNA-damaging, mutagenic, and clastogenic activities of gentiopicroside isolated from Cephalaria kotschyi roots” (J Nat Prod, 2010)
